How the values were obtained:
[1] = biological target: T1, AB sulfation in HLC (SULT2A1) (Homo sapiens, UniProt Q06520); test: Chemical inhibition of AB sulfation in HLC; assay type: biochemical; conditions: for inhibition of AB sulfation / residual activity of AB sulfation: HLC, Fig. 2A
T1 sequence (Q06520 1-285): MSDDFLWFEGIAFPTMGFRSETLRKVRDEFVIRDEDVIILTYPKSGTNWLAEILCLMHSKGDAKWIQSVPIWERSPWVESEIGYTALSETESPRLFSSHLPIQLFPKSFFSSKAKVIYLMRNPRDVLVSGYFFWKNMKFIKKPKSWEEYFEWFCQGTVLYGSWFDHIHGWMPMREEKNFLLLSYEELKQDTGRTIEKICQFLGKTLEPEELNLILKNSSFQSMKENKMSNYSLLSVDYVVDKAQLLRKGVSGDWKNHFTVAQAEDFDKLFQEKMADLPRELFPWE

SULT2A1 [2] = biological target: T2, SULT2A1 (Homo sapiens, UniProt Q06520); test: Sulfation of AB, DHEA and bufadienolides by recombinant human SULT2A1; assay type: in vitro ADME
T2 sequence (Q06520 1-285): T1 sequence (Q06520 1-285)

SULT1E1 = biological target: T3, SULT1E1 (Homo sapiens, UniProt P49888); test: DHEA sulfation kinetics by recombinant SULT1E1; assay type: in vitro ADME
T3 sequence (P49888 1-294): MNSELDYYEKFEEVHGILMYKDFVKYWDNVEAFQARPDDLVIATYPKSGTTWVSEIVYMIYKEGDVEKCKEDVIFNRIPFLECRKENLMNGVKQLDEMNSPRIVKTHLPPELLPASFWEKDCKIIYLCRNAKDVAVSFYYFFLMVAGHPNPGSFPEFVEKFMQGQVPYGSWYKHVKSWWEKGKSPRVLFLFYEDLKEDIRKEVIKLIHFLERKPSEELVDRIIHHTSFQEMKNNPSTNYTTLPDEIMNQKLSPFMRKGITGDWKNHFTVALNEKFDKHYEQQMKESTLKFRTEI

[3] = Sulfation kinetics and rate in pooled human liver cytosols; assay type: in vitro ADME; conditions: human, pooled human liver cytosols (HLC), pH 7.4
Procedure, shortened: (§1)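 Substrate-concentration series with pooled mixed-gender human liver cytosol or recombinant human SULTs. Buffer is 50 mmol/L potassium phosphate, pH 7.4, with DTT 8 mmol/L, MgCl2 5 mmol/L and PAPS 4 mmol/L, at 37 °C and within linear formation conditions. Sulfate is quantified by LC–MS/MS. Eadie–Hofstee plots choose the Michaelis–Menten or substrate-inhibition fit. Km, Vmax (and Ksi) come from nonlinear regression. Duplicates in three independent experiments.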

SULT2A1 (sulfation) = test: as above; assay type: in vitro ADME; conditions: human, pooled human liver cytosols (HLC), pH 7.4, Km, sulfation by HLC
Procedure, shortened: as §1

[4] = system: pooled human liver cytosols (HLC); test: as above; assay type: in vitro ADME
Procedure, shortened: as §1

SULT2A1 [5] = biological target: T2, SULT2A1; test: Inhibition of AB sulfation in rhSULT2A1; assay type: biochemical
[6] = biological target: T4, AB sulfation in cytosol of human kidney, small intestine and brain (Homo sapiens, UniProt Q06520); test: Inhibition of AB sulfation in cytosol of human kidney, small intestine and brain; assay type: biochemical; conditions: Fig. S5
T4 sequence (Q06520 1-285): T1 sequence (Q06520 1-285)

[7] = substrate: C[C@]12CC[C@H](O)CC1=CC[C@@H]1[C@@H]2CC[C@]2(C)C(=O)CC[C@@H]12; test: Sulfation of AB, DHEA and bufadienolides by recombinant human SULT2A1; assay type: in vitro ADME; conditions: other: sulfation by SULT2A1; pH 7.4; 37.0 °C
[8] = substrate: C[C@]12CC[C@H](O)CC1=CC[C@@H]1[C@@H]2CC[C@]2(C)C(=O)CC[C@@H]12; test: DHEA sulfation kinetics by recombinant SULT1E1; assay type: in vitro ADME, human; conditions: other: sulfation by SULT1E1; pH 7.4; 37.0 °C

CS(=O)(=O)Nc1ccc([N+](=O)[O-])cc1Oc1ccccc1 [nimesulide]
inhibition of AB sulfation [1]: less than 20%

CC(C)Cc1ccc(C(C)C(=O)O)cc1 (centres unmarked) [ibuprofen]
inhibition of AB sulfation [1]: less than 20%

C[C@]12CC[C@H](O)CC1=CC[C@@H]1[C@@H]2CC[C@]2(C)C(=O)CC[C@@H]12 [DHEA, dehydroepiandrosterone]
microsomal CLint (SULT2A1 [2]; human, recombinant human SULT2A1 (rhSULT2A1), pH 7.4): 2940 µL/min/mg
kinetic model of sulfation (SULT2A1 [2]; rhSULT2A1, Eadie–Hofstee plot): substrate inhibition kinetic model
Ksi (SULT2A1 [2]; sulfation by SULT2A1): 2.2 ± 0.9 µmol/L
CLint of SULT1E1-mediated sulfation, fold higher than for SULT2A1 (SULT1E1; SULT1E1 vs SULT2A1): 1.5 fold
Km of SULT1E1-mediated sulfation, fold lower than for SULT2A1 (SULT1E1; SULT1E1 vs SULT2A1): 7.2 fold
microsomal CLint (SULT1E1; human, recombinant human SULT1E1 (rhSULT1E1), pH 7.4): 4260 µL/min/mg
kinetic model of sulfation (SULT1E1; rhSULT1E1): substrate inhibition kinetic model
Ksi (SULT1E1; sulfation by SULT1E1): 2.9 ± 1.2 µmol/L
microsomal CLint [3]: 48.2 µL/min/mg
Km (SULT2A1 (sulfation)): 1.08 ± 0.17 µM
kinetic model of sulfation ([4]; HLC, Eadie–Hofstee plot): substrate inhibition kinetic model
Ksi ([4]; sulfation by HLC): 17.2 ± 2.9 µmol/L
Vm ([4]; sulfation by HLC): 0.052 ± 0.004 nmol/min/mg
IC50 [1]: 1880 nM
residual activity of AB sulfation [1]: less than 10%
IC50 (SULT2A1 [5]): 1640 nM
inhibitory effect toward AB sulfation in different organs [6]: strong inhibitory effect

C[C@]12CC[C@@H]3c4ccc(O)cc4CC[C@H]3[C@@H]1CCC2=O [estrone]
inhibition of AB sulfation [1]: less than 20%

C[C@]12CC[C@H](O)C[C@H]1CC[C@@H]1[C@@H]2CC[C@]2(C)[C@@H](c3ccc(=O)oc3)C[C@H]3O[C@]132 [RB, resibufogenin]
sulfation rates by SULT2A1 compared with other bufadienolides (SULT2A1 [2]; 1, 10 and 100 µmol/L, 0.1 mg/mL protein, 60 min, Fig. S1B): higher than those of other bufadienolides
trend of sulfation rate with increasing substrate concentration (SULT2A1 [2]; up to 100 µmol/L, SULT2A1): decreasing trend

CC1(C)[C@@H](O)CC[C@]2(C)[C@H]3C(=O)C=C4[C@@H]5C[C@@](C)(C(=O)O)CC[C@]5(C)CC[C@@]4(C)[C@]3(C)CC[C@@H]12 [GA, glycyrrhetinic acid]
residual activity of AB sulfation [1]: less than 10%
inhibitory effect toward AB sulfation in different organs [6]: strong inhibitory effect

O=[N+]([O-])c1cc(Cl)c(O)c(Cl)c1 [DCNP, 2,6-dichloro-p-nitrophenol]
inhibition of AB sulfation [1]: less than 20%

Cc1cccc(Nc2ccccc2C(=O)O)c1C [MFC, mefenamic acid]
inhibition of AB sulfation [1]: less than 20%

B1: rhSULT2A1 (Homo sapiens) (protein)
chain: T1 sequence (Q06520 1-285)
Km [7]: 2.48 ± 1.15 µM
Vmax [7]: 0.0073 µmol/min/mg
Vmax/Km [7]: 2940 µL/min/mg

B2: rhSULT1E1 (Homo sapiens) (protein)
chain: T3 sequence (P49888 1-294)
Km [8]: 0.34 ± 0.13 µM
Vmax [8]: 0.00145 µmol/min/mg
Vmax/Km [8]: 4260 µL/min/mg

From paper PMC6146385 (Acta Pharmaceutica Sinica. B, 2018)
